One series in a line: MRC-5SV2 cytotoxicity. It is filed as cell-based, human. To be noted: human, MRC-5SV2 cells, MRC-5 CC50, MRC-5SV2 cells, 3 days incubation. Put shortly:
(§1)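 MRC-5SV2 cells (3×10^4 cells/mL) in MEM with Earl's salts, L-glutamine, NaHCO3 and 5% inactivated FCS, at 37 °C and 5% CO2. Exposure to test compound (ten 4-fold dilutions, top 64 μM, <1% DMSO) lasted 3 days. Resazurin was then added for 4 h at 37 °C, with fluorescence read at ex 550/em 590 nm. CC50 from % reduction relative to untreated (100%) and medium-only (0%) controls.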

Series [1] relates to primary peritoneal mouse macrophages (PMM). The series is described as follows: PMM cytotoxicity. It is filed as cell-based. Conditions: read-out: PMM CC50; primary peritoneal mouse macrophages.
The next series in a line: PMM cytotoxicity. It is filed as cell-based, mouse. Conditions: Swiss, mouse, PMM CC50, primary peritoneal mouse macrophages.
Series [2] relates to T. b. rhodesiense (STIB-900 strain). The series is described as follows: In vitro activity against T. b. rhodesiense. It is filed as cell-based. To be noted: Trypanosoma brucei, read-out: T. b. rhod. EC50. The method in brief:
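STIB-900 parasites, axenic in HMI-9 with 10% FBS at 37 °C and 5% CO2, seeded at 4×10^3 parasites/well. Test compound was given as ten 4-fold dilutions (top 64 μM, <1% DMSO). Growth period […], then resazurin added and fluorescence measured after 24 h. IC50 from a sigmoid variable-slope fit versus untreated controls; mean ± SEM, 2–4 experiments. Suramin as reference.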

A short description of series [3]: Microsomal stability assay, hamster. It is filed as in vitro ADME. Conditions: hamster microsomal (S9) fractions, % remaining parent compound; for remaining at 0 h: 0 min; for remaining at 0.25 h: 15 min; for remaining at 0.5 h: 30 min; for remaining at 1 h: 60 min.
Series [4] deals with T. cruzi Tulahuen CL2 β-galactosidase strain. Briefly: In vitro activity against T. cruzi intracellular amastigotes in MRC-5SV2 cells. It is filed as cell-based. Conditions: Trypanosoma cruzi, MRC-5 SV2, 168 h, read-out: T. cruzi EC50. Put shortly:
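Nifurtimox-sensitive Tulahuen CL2 β-galactosidase parasites infected MRC-5SV2 fibroblasts in MEM with 200 mM L-glutamine, 16.5 mM NaHCO3 and 5% inactivated FCS, at 37 °C and 5% CO2. Wells held 4×10^3 cells and 4×10^4 parasites. Test compound was given as ten 4-fold dilutions (top 64 μM, <1% DMSO) for 7 days. CPRG was then added for 4 h at 37 °C and absorbance read at 540 nm. IC50 from % reduction versus untreated-infected controls; mean ± SEM, 2–4 experiments. Benznidazole reference.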

A short description of series [5]: Microsomal stability assay, human. It is filed as in vitro ADME. To be noted: pooled human liver microsomes (microsomal (S9) fractions), % remaining parent compound; for remaining at 0 h: 0 min; for remaining at 0.25 h: 15 min; for remaining at 0.5 h: 30 min; for remaining at 1 h: 60 min.
In series [6] the test system is T. b. brucei (Squib 427 strain). Briefly: In vitro activity against T. b. brucei. It is filed as cell-based. Conditions: Trypanosoma brucei, read-out: T. b. bruc. EC50.
Another series relates to MRC-5SV2 cells. Briefly: MRC-5SV2 cytotoxicity. It is filed as cell-based, human. Conditions: read-out: MRC-5 CC50, 3 days incubation. Put shortly:
as §1

In general, CC50 refers to the concentration giving 50% cytotoxicity. For orientation: EC50 means the concentration needed to bring the measured effect to its halfway point.

Molecule `Cc1ncnc2c1c(Cl)cn2[C@@H]1O[C@H](CO)[C@@H](O)[C@H]1O` [compound 7] showed a CC50 at 3 days in the series “MRC-5SV2 cytotoxicity” of 54.8 ± 2.52 µM. Also, the CC50 in series [1] worked out at 32 µM. The CC50 at 5 days in the series “PMM cytotoxicity” is > 64 µM. Also, the EC50 in series [2] came to 0.84 ± 0.63 µM; in series [4], 3.61 ± 1.24 µM; in series [6], 4.78 ± 2.19 µM. For the same molecule, the share remaining at 0 h in [3] (CYP – NADPH (Phase-I)), in [3] (UGT Enz. (Phase-II)), in series [5] (CYP – NADPH (Phase-I)) and in series [5] (UGT Enz. (Phase-II)) was 100% each time. Further, the share remaining at 0.25 h was determined as 95% in [3] (CYP – NADPH (Phase-I)), 96% in series [3] (UGT Enz. (Phase-II)), 96% in [5] (CYP – NADPH (Phase-I)) and 102% in series [5] (UGT Enz. (Phase-II)). In addition, the fraction remaining at 0.5 h in series [3] (CYP – NADPH (Phase-I)) worked out at 93%; in [3] (UGT Enz. (Phase-II)), 100%; in series [5] (CYP – NADPH (Phase-I)), 97%; in series [5] (UGT Enz. (Phase-II)), 97%. Besides, the amount remaining at 1 h turned out to be 93% in [3] (CYP – NADPH (Phase-I)), 102% in series [3] (UGT Enz. (Phase-II)), 96% in [5] (CYP – NADPH (Phase-I)) and 96% in series [5] (UGT Enz. (Phase-II)).
`CCOc1ncnc2c1c(CC)cn2[C@@H]1O[C@H](CO)[C@@H](O)[C@H]1O` [compound 42]: in the series on MRC-5SV2 cells, the CC50 was > 64 µM. The molecule further yielded a half-maximal cytotoxic concentration (CC50) at 3 days in the series “MRC-5SV2 cytotoxicity” of 52.5 µM. Further, the CC50 at 5 days in the series “PMM cytotoxicity” was > 64 µM. Also, the 50% effective concentration (EC50) came to 2.06 ± 0.51 µM in [2], 7.71 ± 0.91 µM in series [4] and 1.25 ± 0.06 µM in series [6].

The values above are taken from PMC8358123 (International Journal for Parasitology: Drugs and Drug …, 2021).
